Experiments:
[1] = tested on: Wi-38 normal human lung fibroblast cells; experiment: MTT assay against normal human cell line; format: cell-based; settings: for IC50: Homo sapiens, WI-38, 72 h, read-out: Wi-38 IC50; for Wi-38 IC100: MTT, 72 h, SI calls it EC100, dose at 100% cell viability, mean ± SEM
Procedure, shortened: (§1)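 Cytotoxicity by MTT, run side by side on MCF-7 and MDA-MB231 breast cancer cells and Wi-38 normal human fibroblasts, with doxorubicin as reference. IC50 was determined for each line, and IC100 also on Wi-38. Selectivity indices express selectivity toward each breast cancer line over the normal Wi-38 cells.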

MDA-MB 231 cells = experiment: MTT assay against human breast cancer cell line MDA-MB 231; format: cell-based; settings: for IC50: Homo sapiens, MDA-MB-231, 72 h, read-out: MDA-MB 231 IC50; for MDA-MB 231 SI (selectivity index): over Wi-38 normal cells
Procedure, shortened: as §1

MCF-7 cells [2] = experiment: MTT assay against human breast cancer cell line MCF-7; format: cell-based; settings: for IC50: Homo sapiens, MCF7, 72 h, read-out: MCF-7 IC50; for MCF-7 SI (selectivity index): over Wi-38 normal cells; for cytotoxicity compared to doxorubicin: MTT, cell line not given, fits MCF-7 IC50 values; for fold reduction of potency and selectivity relative to 18: MCF-7, bromo replaced by chloro or nitro
Procedure, shortened: as §1

calf thymus DNA (ctDNA) = experiment: DNA damage by terbium; format: biochemical; settings: 24 h incubation, Tb fluorescence 545 nm
MCF-7 cells [3] = experiment: MCF-7 cell cycle analysis by flow cytometry; format: cell-based, human; settings: MCF-7, 24 h treatment with IC50
MCF-7 cells [4] = experiment: Annexin V-FITC/PI double staining apoptosis assay; format: cell-based, human; settings: MCF-7, 24 h treatment with IC50

Compound | IC50 [1] [nM] | Wi-38 IC100 [1] [µM] | IC50 (MDA-MB 231 cells) [nM] | MDA-MB 231 SI (selectivity index) (MDA-MB 231 cells) | IC50 (MCF-7 cells [2]) [nM] | MCF-7 SI (selectivity index) (MCF-7 cells [2]) | cytotoxicity compared to doxorubicin (MCF-7 cells [2]) | LOD (minimum concentration inducing detectable DNA damage) (calf thymus DNA (ctDNA)) [nM] | LOQ (calf thymus DNA (ctDNA)) [nM] | cell cycle distribution compared to untreated cells (MCF-7 cells [3]) | early apoptosis (MCF-7 cells [4]) [%] | late apoptosis (MCF-7 cells [4]) [%] | total cell death (apoptosis induction) (MCF-7 cells [4]; control 0.73%) [%] | necrotic cells (MCF-7 cells [4]; control 1.34%) [%] | fold reduction of potency and selectivity relative to 18 (MCF-7 cells [2]) [fold]
CC(=O)Nc1c(N)nc(S)[nH]c1=O [Compound 3, N-(4-amino-2-mercapto-6-oxo-1,6-dihydropyrimidin-5-yl)acetamide] | 1340 ± 72 | 0.103 ± 0.045 | 1440 ± 255 | 0.930 | 832 ± 48 | 1.615 |  |  |  |  |  |  |  |  | 
CCOC(=O)CSc1nc(N)c(NC(C)=O)c(=O)[nH]1 [Compound 4, Ethyl 2-((5-Acetamido-4-amino-6-Oxo-1,6-dihydropyrimidin-2-yl)thio)acetate] | 852 ± 11 | 0.352 ± 0.012 | 840 ± 50 | 1.014 | 266 ± 15 | 3.203 |  |  |  |  |  |  |  |  | 
CC(=O)Nc1c(N)nc(SCC(=O)NN)[nH]c1=O [Compound 5, N-(4-amino-2-((2-hydrazinyl-2-oxoethyl)thio)-6-oxo-1,6-dihydropyrimidin-5-yl)acetamide] | 801 ± 31 | 0.240 ± 0.003 | 826 ± 46 | 0.969 | 50 ± 8 | 16.02 | surpassed doxorubicin | 10.64 | 35.48 | increased DNA content during S | 29.11 | 17.64 | 46.75 | 5.39 | 
CC(=O)Nc1c(N)nc(SCC(=O)N/N=C/c2ccc(Cl)cc2)[nH]c1=O [Compound 6, (E)-N-(4-amino-2-((2-(2-(4-chlorobenzylidene)hydrazinyl)-2-oxoethyl)thio)-6-oxo-1,6-dihydropyrimidin-5-yl)acetamide] | 692 ± 64 | 0.037 ± 0.007 | 681 ± 29 | 1.016 | 445 ± 15 | 1.555 |  |  |  |  |  |  |  |  | 
CC(=O)Nc1c(N)nc(SCC(=O)N/N=C/c2ccc(Br)cc2)[nH]c1=O [Compound 7, (E)-N-(4-amino-2-((2-(2-(4-bromobenzylidene)hydrazinyl)-2-oxoethyl)thio)-6-oxo-1,6-dihydropyrimidin-5-yl)acetamide] | 408 ± 81 | 0.232 ± 0.003 | 616 ± 20 | 0.662 | 167 ± 40 |  | surpassed doxorubicin |  |  |  |  |  |  |  | 
CC(=O)Nc1c(N)nc(SCC(=O)N/N=C/c2ccc([N+](=O)[O-])cc2)[nH]c1=O [Compound 8, (E)-N-(4-amino-2-((2-(2-(4-nitrobenzylidene)hydrazinyl)-2-oxoethyl)thio)-6-oxo-1,6-dihydropyrimidin-5-yl)acetamide] | 713 ± 44 | 0.491 ± 0.084 | 583 ± 20 | 1.222 | 146 ± 11 | 4.883 | surpassed doxorubicin | 30.03 | 100.12 |  |  |  |  |  | 
COc1ccc(/C=N/NC(=O)CSc2nc(N)c(NC(C)=O)c(=O)[nH]2)cc1 [Compound 9, (E)-N-(4-amino-2-((2-(2-(4-methoxybenzylidene)hydrazinyl)-2-oxoethyl)thio)-6-oxo-1,6-dihydropyrimidin-5-yl)acetamide] | 1050 ± 25 | 0.424 ± 0.020 | 683 ± 1 | 1.531 | 217 ± 16 | 4.820 |  |  |  |  |  |  |  |  | 
CC(=O)Nc1c(N)nc(SCC(=O)N/N=C/c2ccccc2O)[nH]c1=O [Compound 10, (E)-N-(4-amino-2-((2-(2-(2-hydroxybenzylidene)hydrazinyl)-2-oxoethyl)thio)-6-oxo-1,6-dihydropyrimidin-5-yl)acetamide] | 501 ± 49 | 0.241 ± 0.037 | 590 ± 49 | 0.849 | 102 ± 1 | 4.911 | surpassed doxorubicin |  |  |  |  |  |  |  | 
Cc1cc(=O)n2c(C)n[nH]c2n1 [Compound 14, 3,7-Dimethyl-1,2,4-triazolo[4,3-a]pyrimidin-5(1H)-one] | 1510 ± 41 | 0.206 ± 0.014 | 1260 ± 52 | 1.200 | 292 ± 10 | 5.157 |  |  |  |  |  |  |  |  | 
COC(=O)Cn1nc(C)n2c(=O)cc(C)nc12 [Compound 15, Methyl 2-(3,7-dimethyl-5-oxo-1,2,4-triazolo[4,3-a]pyrimidin-1(5H)-yl)acetate] | 1170 ± 22 | 0.237 ± 0.017 | 1280 ± 56 | 0.912 | 617 ± 29 | 1.894 |  |  |  |  |  |  |  |  | 
Cc1cc(=O)n2c(C)nn(CC(=O)NN)c2n1 [Compound 16, 2-(3,7-Dimethyl-5-oxo-1,2,4-triazolo[4,3-a]pyrimidin-1(5H)-yl)acetohydrazide] | 978 ± 13 | 0.115 ± 0.033 | 1128 ± 2 | 0.867 | 544 ± 8 | 1.797 |  |  |  |  |  |  |  |  | 
Cc1cc(=O)n2c(C)nn(CC(=O)N/N=C/c3ccc(Cl)cc3)c2n1 [Compound 17, (E)-N′-(4-chlorobenzylidene)-2-(3,7-dimethyl-5-oxo-1,2,4-triazolo[4,3-a]pyrimidin-1(5H)-yl)acetohydrazide] | 593 ± 24 | 0.124 ± 0.034 | 632 ± 29 | 0.938 | 403 ± 62 | 1.471 |  |  |  |  |  |  |  |  | 5
Cc1cc(=O)n2c(C)nn(CC(=O)N/N=C/c3ccc(Br)cc3)c2n1 [Compound 18, (E)-N′-(4-bromobenzylidene)-2-(3,7-dimethyl-5-oxo-1,2,4-triazolo[4,3-a]pyrimidin-1(5H)-yl)acetohydrazide] | 593 ± 5 | 0.111 ± 0.005 | 559 ± 29 | 1.060 | 42 ± 9 | 14.119 | surpassed doxorubicin |  |  |  |  |  |  |  | 
Cc1cc(=O)n2c(C)nn(CC(=O)N/N=C/c3ccc([N+](=O)[O-])cc3)c2n1 [Compound 19, (E)-N′-(4-nitrobenzylidene)-2-(3,7-dimethyl-5-oxo-1,2,4-triazolo[4,3-a]pyrimidin-1(5H)-yl)acetohydrazide] | 612 ± 34 | 0.329 ± 0.031 | 820 ± 90 | 0.746 | 201 ± 39 | 3.044 |  |  |  |  |  |  |  |  | 10
COc1ccc(/C=N/NC(=O)Cn2nc(C)n3c(=O)cc(C)nc23)cc1 [Compound 20, (E)-N′-(4-methoxybenzylidene)-2-(3,7-dimethyl-5-oxo-1,2,4-triazolo[4,3-a]pyrimidin-1(5H)-yl)acetohydrazide] | 723 ± 20 | 0.280 ± 0.037 | 856 ± 19 | 0.844 | 334 ± 20 |  |  |  |  |  |  |  |  |  | 
Cc1cc(=O)n2c(C)nn(CC(=O)N/N=C/c3ccccc3O)c2n1 [Compound 21, (E)-N′-(2-hydroxybenzylidene)-2-(3,7-dimethyl-5-oxo-1,2,4-triazolo[4,3-a]pyrimidin-1(5H)-yl)acetohydrazide] | 518 ± 8 | 0.269 ± 0.026 | 697 ± 24 | 0.743 | 52 ± 10 | 9.961 | surpassed doxorubicin |  |  |  |  |  |  |  | 
COc1cccc2c1C(=O)c1c(O)c3c(c(O)c1C2=O)C[C@@](O)(C(=O)CO)C[C@@H]3O[C@H]1C[C@H](N)[C@H](O)[C@H](C)O1 [DOX., doxorubicin, reference compound] | 322 ± 25 | 0.119 ± 0.005 | 487 ± 18 | 0.661 | 198 ± 11 | 1.626 |  | 0.76 | 2.56 |  |  |  |  |  | 
